Assay [1] is described as follows: Inhibition of hedgehog pathway in mouse C3H10T1/2 cells assessed as Gli1 mRNA expression at 1 uM after 24 hrs by qPCR method. The class given is cell-based. On the set-up: scale not given: the % may be the effect or the level left. The settings on record: C3H 10T1/2. The method, boiled down: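 C3H10T1/2 mouse embryonic fibroblasts were stimulated with recombinant mouse Sonic Hedgehog (C25II) and co-treated with compound at 1 μM for 24 h. Endogenous Gli1 mRNA was measured by qPCR and expressed as % of the Hh-ligand-only control (100%).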

Assay [2] relates to HUVEC. Nature of the assay: Antiproliferative activity against HUVEC assessed as inhibition of VEGF induced cell proliferation after 72 hrs by MTS assay. The class given is functional. To be noted: Homo sapiens. Summed up: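 HUVECs were seeded at 3,000 cells/well, attached overnight, then treated with varying drug concentrations. Metabolic activity was read with MTS/PMS after 72 h. GI50 is the mean ± SEM of at least two separate experiments run in triplicate.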
A general note: Tetrazolium assays rely on reduction of a dye to a coloured formazan, in cell work by metabolically active cells.

Assay [3] concerns the target Cytochrome P450 3A4 (Homo sapiens, UniProt P08684). The experiment in a line: Inhibition of CYP3A4 in human liver microsomes using testosterone as substrate after 10 mins by LC/MS/MS analysis. The class given is ADME.
For assay [4], the system named is HUVEC. The experiment in a line: Antiangiogenic activity against HUVEC assessed as inhibition of total tube junctions at 1 uM after 16 hrs by inverted microscopy. The class given is functional, cell-based. The settings on record: Homo sapiens. Summed up: (§1)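 HUVECs in M199 with 1% FBS and penicillin/streptomycin, 50,000 cells per well, on Matrigel diluted 1:1 with DMEM and set at 37°C. Cells attached for 20-30 min, then got DMSO, suramin (10 uM) or drug at 10, 1 or 0.1 μM for 16 h. Eight phase-contrast fields per well were imaged. Total tube length and junctions were scored relative to DMSO (100%). Each assay was repeated at least three times.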

Assay [5] in a line: Inhibition of hedgehog pathway in mouse C3H10T1/2 cells assessed as downregulation of Gli1 mRNA expression after 24 hrs by qPCR method. The class given is cell-based. To be noted: C3H 10T1/2, 24 h. The method, boiled down:
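Hh-ligand-stimulated C3H10T1/2 cells (recombinant mouse Sonic Hedgehog C25II) were exposed to a concentration series of compound for 24 h. Gli1 mRNA was read by qPCR. IC50 is the mean ± SEM of at least two separate experiments in triplicate.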
(In general: Quantitative PCR measures a nucleic acid by following its amplification.)

Assay [6] relates to HUVEC. The experiment in a line: Antiangiogenic activity against HUVEC assessed as inhibition of total tube length at 1 uM after 16 hrs by inverted microscopy. The class given is functional, cell-based. To be noted: Homo sapiens. Summed up: as §1
Assay [7] in a line: Inhibition of hedgehog pathway in mouse ASZ cells assessed as downregulation of Gli1 mRNA expression after 48 hrs by qPCR method. The class given is cell-based. Summed up:
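ASZ murine BCC cells, whose Hh signaling is constitutively active through a heterozygous PTCH1 mutation, got no added agonist. They were treated with a concentration series for 48 h and Gli1 mRNA was quantified by qPCR. IC50 is the mean ± SEM of at least two separate experiments in triplicate.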

Assay [8] has as its system HUVEC. Nature of the assay: Antiproliferative activity against HUVEC assessed as inhibition of VEGF induced cell proliferation using methyl-[3H]thymidine after 36 hrs. The class given is functional, cell-based. The settings on record: Homo sapiens.
Assay [9] can be described thus: Antiproliferative activity against mouse MERP MB cells assessed as cell growth inhibition using methyl-[3H]thymidine after 48 hrs by liquid scintillation spectrophotometry. The settings on record: Medulloblastoma cell. The class given is functional. The method, boiled down:
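Primary MB cells isolated from Math1-Cre-ER;Ptc fl/fl (MERP) mouse tumours were cultured in vitro and exposed to compound for 48 h to measure proliferation. GI50 is the mean ± SEM of at least two separate experiments in triplicate.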

Assay [10] in a line: Inhibition of hedgehog pathway in mouse Shh-Light2 cells after 46 hrs by luciferase reporter gene assay. The class given is cell-based. To be noted: Shh Light2, 46 h.
Assay [11] can be described thus: Inhibition of hedgehog pathway in mouse MERP MB cells assessed as downregulation of Gli1 mRNA expression after 48 hrs by qPCR method. The class given is cell-based. The method, boiled down:
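Primary medulloblastoma cells from Math1-Cre-ER;Ptc fl/fl mice were incubated with compound for 48 h. Gli1 mRNA was measured by qPCR. IC50 is the mean ± SEM of two separate experiments.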

Calls of active or inactive are those of the source. The rule behind the calls is not given here.

Chain of Cytochrome P450 3A4 (P08684 whole entry): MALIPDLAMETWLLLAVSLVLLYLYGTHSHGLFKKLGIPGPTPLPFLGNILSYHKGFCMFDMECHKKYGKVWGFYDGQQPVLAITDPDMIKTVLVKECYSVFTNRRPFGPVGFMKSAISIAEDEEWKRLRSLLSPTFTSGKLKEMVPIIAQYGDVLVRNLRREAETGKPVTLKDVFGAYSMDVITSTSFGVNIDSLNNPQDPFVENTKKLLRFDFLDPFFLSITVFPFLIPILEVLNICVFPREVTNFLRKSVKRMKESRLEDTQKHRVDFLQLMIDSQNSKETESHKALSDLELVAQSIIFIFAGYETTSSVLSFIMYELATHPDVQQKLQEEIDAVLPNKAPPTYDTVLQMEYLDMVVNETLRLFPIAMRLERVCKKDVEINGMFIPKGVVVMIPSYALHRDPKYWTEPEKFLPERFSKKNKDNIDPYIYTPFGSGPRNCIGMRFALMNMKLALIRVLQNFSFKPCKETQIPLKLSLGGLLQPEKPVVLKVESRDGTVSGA

Take `CCC(C)n1ncn(-c2ccc(N3CCN(c4ccc(OCC5COC(C)(c6ccc(Cl)cc6Cl)O5)cc4)CC3)cc2)c1=O` (configuration not stated): the Activity in assay [1] worked out at 17.8%. Also, the 50% growth inhibitory concentration (GI50) – broadly, the concentration giving 50% growth inhibition – in assay [2] turned out to be 23.8 µM. Moreover, the figures for the IC50 in assay [3], in assay [5] and in assay [7] were > 10 µM, 140 nM and 170 nM, respectively. Further, the inhibition entry in assay [4] and in assay [6] was “Active” throughout.

In the case of `CCC(C)n1ncn(-c2ccc(N3CCN(c4ccc(OCC5COC(Cn6cncn6)(c6ccc(Cl)cc6Cl)O5)cc4)CC3)cc2)c1=O` (configuration not stated) [ITRACONAZOLE], in assay [1], the Activity turned out to be 1.7%. Besides, the IC50 – broadly, the midpoint of a concentration-inhibition curve – in assay [8] is 160 nM; in assay [5] it was 63 nM; in assay [10], 690 nM; in [7] it was 140 nM; in assay [11], 390 nM. Moreover, the concentration for 50% growth inhibition (GI50) in assay [2] was 0.4 µM; in [9] it was 440 nM. Moreover, the inhibition result in [4] and in assay [6] was “Active” each time.

(Values after ChEMBL document CHEMBL3808299 (J Med Chem, 2016).)
